RGS4 act: RGS4 potentiation or activation; AID 463111; B-score at 10 µM; hit rate 0.92% among 310,000; HEK293 M3R/inducible RGS4, carbachol calcium flux Fluo4; stronger effect = lower value;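 active = B-score of the integrated calcium signal more than 4 SD below the library mean, with starting fluorescence not abnormally high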;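 also: negative B-score means reduced calcium response which marks RGS4 activation or potentiation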
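test system = HEK293 cells with stable M3R and inducible RGS4 | schedule = recording 10 s baseline at 1 Hz, 100 s post-agonist | technique = Fluo4-AM (2 µM) calcium-flux fluorescence, kinetic read | measure = Agonist-evoked peak-minus-minimum fluorescence over baseline, integrated ratio, B score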
RGS4 block: inhibitors of human RGS4. hit rate 0.45% among 310,000. HEK293 M3R/RGS4 inducible, Fluo-4 calcium flux; stronger effect = higher value; triggered by carbachol at its EC20. P49798. B-score at 10 µM;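 active = B-score, a plate-corrected calcium signal, over three deviations above library mean, with baseline fluorescence within five deviations of library mean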;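 also: RGS4 expression induced by doxycycline in cells with stable M3 receptor; B-score is computed from the integrated fluorescence ratio over baseline after carbachol; higher B-score means a larger calcium signal and so more RGS4 inhibition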
MrgX1 PAM: allosterically activates human MrgX1 receptor signaling | Q96LB2 | MrgX1-HEK293, Fluo-4 calcium flux, FDSS; stronger effect = higher value | B-score at 10 µM | hit rate 0.63% among 310,000 | AID 588675;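 active = plate-corrected calcium response at least 3 library SD above typical, normal starting fluorescence, not activating the receptor alone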;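 also: compound read alongside a low EC10 to EC30 dose of BAM8-22 agonist; peak minus trough fluorescence over baseline measured at the second addition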
Target sequence (Q96LB2 whole entry, looked up): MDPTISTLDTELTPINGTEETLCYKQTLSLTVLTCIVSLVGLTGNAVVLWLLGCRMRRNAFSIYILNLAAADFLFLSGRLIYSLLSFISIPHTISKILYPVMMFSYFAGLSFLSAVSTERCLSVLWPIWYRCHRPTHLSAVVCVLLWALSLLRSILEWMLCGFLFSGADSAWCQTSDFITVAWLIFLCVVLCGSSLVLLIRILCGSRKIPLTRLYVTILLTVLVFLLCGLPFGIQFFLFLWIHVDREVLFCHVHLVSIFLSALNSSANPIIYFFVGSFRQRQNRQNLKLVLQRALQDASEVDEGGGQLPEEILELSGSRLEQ
MrgX1 agonist: human MrgX1 receptor agonism, primary screen; hit rate 0.44% among 310,000; B-score at 10 µM; MrgX1-HEK293 cells, Fluo-4 calcium fluorescence, agonist mode; stronger effect = higher value;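 active = calcium response B-score plate-corrected fluorescence ratio at least 3 library SD, with starting fluorescence B-score inside 5 SD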
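Material: MrgX1-expressing HEK293 cells / Dosing: compound as first of three additions / Incubation: overnight seeding, then 1 h dark dye loading / Signal: Fluo-4 NW calcium fluorescence / Evaluation: B-scored fluorescence response ratio / Benchmarks: positive and negative control wells on each plate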
MrgX1 antagonist: human MrgX1 receptor antagonism, primary screen. Q96LB2. MRGX1-HEK293 calcium flux, Fluo-4, BAM8-22 antagonism; stronger effect = lower value. B-score at 10 µM. hit rate 1.3% among 310,000;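 active = calcium-response B-score plate-corrected more than 3 library SD below zero, starting fluorescence within 5 deviations, no agonist response on first addition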;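 also: peak minus trough fluorescence over baseline after final BAM8-22 challenge near maximal dose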
MrgX1 antag conf: reconfirmed antagonist of human MrgX1 receptor signaling. AID 602420. MrgX1-HEK293, BAM8-22 calcium flux, Fluo-4; stronger effect = lower value. remaining BAM8-22 calcium response % of control (stronger effect = lower value), % at 10 µM. hit rate 19% among 2,300. shares compounds with MrgX1 antagonist;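 active = remaining agonist calcium response no higher than 100% minus 3 SD of agonist-only control wells, with starting fluorescence near control levels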;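 also: agonist BAM8-22 given at a near maximal EC90 to ECmax level; peak minus minimum fluorescence divided by baseline after agonist addition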
HEK293 Ca flux: MrgX1 antagonist counter-screen hit in parental HEK293 cells; hit rate 2% among 4,000; AID 624111; Fluo-4 calcium fluorescence, FDSS; shares compounds with MrgX1 antagonist; fluorescence ratio F(max-min)/F0 at 10 µM;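 active = duplicate-averaged calcium fluorescence ratio at least three times the standard deviation of buffer wells, a nonspecific response in parental cells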
HEK293 Ca counter: MrgX1 allosteric activator counter-screen hit in parental HEK293 cells | shares compounds with MrgX1 antagonist | parental HEK293 calcium flux, Fluo-4 fluorescence ratio; stronger effect = higher value | fluorescence ratio F(max-min)/F0 at 10 µM | hit rate 0.4% among 4,000;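 active = calcium fluorescence ratio, averaged over duplicates, at least 3 SD of the buffer-well ratio, meaning a nonspecific response in receptor-free cells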;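 also: untransfected parental HEK293 lacking MrgX1 used as counterscreen for MrgX1 allosteric activators; fluorescence change taken during the second addition on a kinetic imager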
HEK293 Ca cntr2: MrgX1 activator counter-screen hit in parental HEK293 cells | shares compounds with MrgX1 antagonist | AID 624115 | Fluo-4 calcium fluorescence (FDSS); stronger effect = higher value | fluorescence ratio F(max-min)/F0 at 10 µM | hit rate 8.7% among 4,000;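 active = calcium fluorescence ratio at least three times the spread of buffer wells, meaning a non-specific response in parental cells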
Numbers without * were called inactive; i = inactive; / = not tested or not shown. Shown are actives, neighbours in structure and some others; about 3.5% of the full set was active somewhere.

SMILES	RGS4 act	RGS4 block	MrgX1 PAM	MrgX1 agonist	MrgX1 antagonist	MrgX1 antag conf	HEK293 Ca flux	HEK293 Ca counter	HEK293 Ca cntr2
Cc1c(C=O)c2ccccc2n1Cc1ccccc1F	i	i	i	i	-11*	i	i	i	i
N=C1C(c2ccccc2)=C(O)CN1Cc1ccco1	i	i	i	i	-5.7*	i	i	i	i
O=C(O)C1C2CCC(O2)C1C(=O)Nc1cccc(Br)c1 (stereo unspecified)	i	i	i	i	i	/	/	/	/
O=C(N/N=C/c1c(O)n(CCc2ccc(F)cc2)c(=O)[nH]c1=O)c1ccccc1	i	i	i	i	i	/	/	/	/
CC(C)[N+]12CCC(CC1)C(C(O)(c1ccccc1)c1ccccc1)C2 (stereo unspecified)	-8.4*	i	i	i	i	/	/	/	/
CCCCCSc1cc(OC)c(CCN(C)C)cc1OC	-7.7*	i	i	i	i	/	/	/	/
CCOc1cccc(=NC2CCCCC2)c2c(C)n(C)c(C)c12	i	i	i	i	-6*	/	/	/	/
COc1cc(/C=C/c2nc3ccccc3c(=O)n2-c2ccccc2O)ccc1O	i	i	i	i	-9.3*	i	i	i	47*
COC(=O)C1=C(c2ccc(S(C)(=O)=O)cc2)C[C@@H]2CC[C@H]1N2C(=O)NCC1CC1	i	i	i	i	-9.4*	i	i	i	i
O=C(c1cccn2c(=O)c3cc(Br)ccc3nc12)N1CCC2(CC1)OCCO2	i	i	i	i	i	/	/	/	/
NC(CC(=O)O)C1CCCCC1 (stereo unspecified)	i	i	i	i	-7*	i	i	i	i
Cc1ccccc1OCCCn1cc(C(=O)C(=O)N2CCOCC2)c2ccccc21	i	i	i	i	i	/	/	/	/
C=CC[C@@H](C)CC(=O)C(CCCN=[N+]=[N-])SOOc1ccccc1 (stereo partly specified)	/	/	i	i	i	/	/	/	/
CCOc1ccc(-c2cc(C)[n+](CCO)c(-c3ccc(OCC)cc3)c2)cc1	i	i	i	i	i	/	/	/	/
CN/C=C(/Cl)P(=O)(OC(C)C)OC(C)C	i	i	i	i	i	/	/	/	/
CC1CCC(NC(=O)CNC(=S)N2CC3CC(C2)c2cccc(=O)n2C3)CC1 (stereo unspecified)	i	i	i	i	i	/	/	/	/

Bioassay records deposited in PubChem by Johns Hopkins Ion Channel Center.
